One series concerns the target CREBBP (Homo sapiens, UniProt Q92793). Kind of series: DiscoverX BROMOscan. It is filed as binding. The note with it: BROMOscan Kd.
The nature of series [1]: animal weight and signs of toxicity in efficacy studies. The series is classed as in vivo. As to conditions: all the three dose-schedules tested.
Another series relates to other 371 kinases. Kind of series: kinase panel by Reaction Biology. It is filed as biochemical. As to conditions: at 3 µM.
The nature of series [2]: full pharmacokinetics in mice. It is filed as in vivo. The note with it: Balb/c, mouse, plasma, po, 25 mg/kg. The procedure, abridged: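 Balb/c mice dosed orally at 25 mg/kg (iv arm 5.0 mg/kg), test compound in 20% (v/v) PCP and 70% (v/v) PBS. Blood taken 0, 5, 15, 30 min and 1, 2, 4, 6, 8, 24 h post-dose and centrifuged; plasma held at −80 °C. Plasma levels by LC−MS/MS (C18, formic acid/CH3CN gradient, positive-ion MRM); parameters by noncompartmental analysis.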

Series [3] deals with 23 other non-BET family bromodomain containing proteins. Kind of series: DiscoverX BROMOscan, other non-BET bromodomains summary. It is filed as binding. As to conditions: at concentrations of 3–4 µM.
The target in another series is T1, EP300 (Homo sapiens, UniProt Q09472).
T1 sequence (Q09472 1040-1161 limits assumed): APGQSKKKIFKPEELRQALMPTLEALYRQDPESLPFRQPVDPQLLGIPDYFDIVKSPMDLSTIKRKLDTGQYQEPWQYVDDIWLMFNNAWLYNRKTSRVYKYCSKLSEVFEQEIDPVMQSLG
Kind of series: DiscoverX BROMOscan. It is filed as binding. The note with it: BROMOscan Kd.

The next series is described as follows: aqueous solubility. It is filed as physicochemical. As to conditions: aqueous solution.
The next series deals with CECR2 (Homo sapiens, UniProt Q9BXF3). Kind of series: DiscoverX BROMOscan. It is filed as binding. The note with it: BROMOscan Kd.
Another series deals with BRD4 BD1 (Homo sapiens, UniProt O60885). Kind of series: fluorescence polarization binding assay, BRD4 BD1. As to conditions: relative to compound 24. The procedure, abridged:
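Binding measured by fluorescence polarization against recombinant human BRD4 BD1 (residues 44−168), using the group's previously established FP assay.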
On the technique in general: Fluorescence polarisation rises when a labelled molecule tumbles more slowly, as on binding a larger partner.

Values after ≈ are worked out from the molar mass of the structure shown. Bounds are passed on as bounds.

Chain of CECR2 (Q9BXF3 424-538 limits assumed): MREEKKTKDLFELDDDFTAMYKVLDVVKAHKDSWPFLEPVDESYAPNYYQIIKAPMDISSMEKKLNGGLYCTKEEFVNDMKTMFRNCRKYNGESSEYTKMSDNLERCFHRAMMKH
Chain of CREBBP (Q92793 1081-1197 limits assumed): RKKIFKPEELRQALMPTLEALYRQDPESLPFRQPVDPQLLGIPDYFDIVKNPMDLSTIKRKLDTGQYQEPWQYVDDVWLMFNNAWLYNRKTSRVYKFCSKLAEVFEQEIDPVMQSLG

By Cmax is commonly meant the highest concentration seen after dosing. One may read the solubility as the dissolved amount per volume that the medium holds. High values mean a readily soluble substance, low ones a poorly soluble substance. On to `COc1cc2c(cc1-c1c(C)noc1C)[nH]c1nc(C)nc(Nc3cc(C4CC4)nn3C)c12` [Compound 28, N-(3-Cyclopropyl-1-methyl-1H-pyrazol-5-yl)-7-(3,5-dimethylisoxazol-4-yl)-6-methoxy-2-methyl-9H-pyrimido[4,5-b]indol-4-amine], for which, at CREBBP, the “selectivity for BET bromodomains over CREBBP” value was over 20 fold. In [1], the “other signs of toxicity” value is “does not cause other signs of toxicity” and the weight loss entry was “no more than 5%”. The “inhibition against other 371 kinases” value in the series on other 371 kinases is listed as “no appreciable inhibition”. Also, the Cmax in [2] worked out at 6.4 µM. In addition, the “binding affinity to 23 other non-BET bromodomain containing proteins” value in series [3] was “no appreciable binding affinity”. Besides, the “selectivity for BET bromodomains over EP300” value at EP300 was over 50 fold. The same compound had a solubility in “aqueous solubility” (pH 3, aqueous buffer) of 19.5 ± 5.5 µM (≈ 8.65 µg/mL). In the series “aqueous solubility” (pH 11, aqueous buffer), this compound gave a solubility of 14 ± 0.5 µM (≈ 6.21 µg/mL). Also, the “selectivity for BET bromodomains over CRCR2” value at CECR2 is on record as over 50 fold.
With `COc1cc2c(cc1-c1c(C)noc1C)[nH]c1nc(C)nc(Nc3c(C)c(C4CC4)nn3C)c12` [Compound 37, N-(3-Cyclopropyl-1,4-dimethyl-1H-pyrazol-5-yl)-7-(3,5-dimethylisoxazol-4-yl)-6-methoxy-2-methyl-9H-pyrimido[4,5-b]indol-4-amine], on BRD4 BD1, the “times less potent than 24 in binding to BRD4 BD1” value is listed as over 5 times.

Source of the values: paper PMC6489120 (Journal of medicinal chemistry, 2018).
